Laboratory results published in publication PMC4554820 (Bioorganic & medicinal chemistry, 2015).
Entries after “also recorded” stand apart in the source; their conditions may differ. Counter-ions that a name gives are not always drawn. Like-named read-outs stand apart in the source and are kept apart here.

Legend:
[1] = format: physicochemical; conditions: for k (min^−1) in 1:1 MeOH : 0.1 N NaOH / k (min^−1) in 1:1 MeOH : PBS / t1/2 (min) in 1:1 MeOH : 0.1 N NaOH: decomposition; for k (min^−1) in 1:1 MeOH : PBS: 1:1 MeOH:PBS (100 mM, pH 7.4), room temperature
In short: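 The test compound in MeOH (1 mL) was mixed with 1 mL of 100 mM PBS pH 7.4 or 0.1 M NaOH in a sealed cuvette at rt. Loss of absorbance at 667 nm was read every 15 min for 10 h. Rate constants and half-lives came from the exponential decay.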

[2] = Kinetic UV-vis decomposition in the presence of glutathione; format: physicochemical; conditions: PBS pH 7.4 + 2-fold GSH, room temperature
GAPDH [3] = molecular target: T1, GAPDH (Oryctolagus cuniculus, UniProt P46406); assay: Reversibility of GAPDH inhibition by DTT; format: biochemical; conditions: GAPDH incubated with compound 1 hr, then DTT (10 mM) 1 hr
T1 sequence (P46406 whole entry): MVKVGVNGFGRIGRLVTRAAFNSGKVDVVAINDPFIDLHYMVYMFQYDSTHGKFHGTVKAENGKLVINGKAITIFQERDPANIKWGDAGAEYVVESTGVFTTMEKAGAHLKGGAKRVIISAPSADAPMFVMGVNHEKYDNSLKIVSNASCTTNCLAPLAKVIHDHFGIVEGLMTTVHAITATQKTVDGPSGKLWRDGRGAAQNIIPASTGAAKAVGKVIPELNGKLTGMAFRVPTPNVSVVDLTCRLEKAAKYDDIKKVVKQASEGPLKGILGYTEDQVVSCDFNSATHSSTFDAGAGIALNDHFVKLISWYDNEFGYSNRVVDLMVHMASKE

[4] = tested on: porcine liver esterase (PLE); assay: Kinetic UV-vis decomposition in the presence of porcine liver esterase; format: in vitro ADME; conditions: PBS buffer (3 % DMF) + PLE
GAPDH [5] = molecular target: T1, GAPDH; assay: HPLC-HRMS assay of GAPDH modification; format: biochemical; conditions: incubated 1 hr rt, tryptic digestion
In short: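 Lyophilised GAPDH dissolved in 100 mM PBS pH 7.4, concentration set by A280 (ε 14600 M⁻¹cm⁻¹). Protein 100 µM final with test compound 1 mM final (added from MeOH stock) in water, 1 h rt. Trypsin digest (20:1 ratio) at 37 °C for 17 h, then diluted to 10 µM peptide. C18 LC with 0.1% formic acid water/MeOH gradient (5–95% over 10 min). Orbitrap HRMS, positive ESI. No-compound control.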

[6] = tested on: human platelet aggregation induced by ADP; assay: Platelet aggregation inhibition; format: cell-based; conditions: PRP, ADP 5 μM
In short: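 Human PRP came from blood spun at 100 g for 10 min, and PPP from PRP spun at 4500 g for 10 min. PRP or PPP plus CaCl₂ (2 mM) went into wells. The test compound (100, 75, 50, 10 µM) was added for 20 min at rt, then ADP 5 µM. Light transmission was read every 20 s with double-orbital agitation and normalised to PPP = 100% and PRP = 0%.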

[7] = tested on: human platelet activation induced by (ADP); assay: Platelet activation inhibition; format: cell-based; conditions: for platelet activation inhibition: PRP, ADP 5 μM
GAPDH [8] = molecular target: T1, GAPDH; conditions: HPLC-HRMS, cited from earlier work; for Products, GAPDH tryptic peptide V233-R246: comparison/previous work
[9] = PBS buffer, pH = 7.6; cited from earlier work
[10] = 1:1 MeOH:phosphate buffered saline, pH 7.4

| SMILES | half-life at 30 mM [1, 10] | k (min^−1) in 1:1 MeOH : PBS [1] | k (min^−1) in PBS + 2-fold GSH [2] | t1/2 (min) in PBS + 2-fold GSH [2] | % of GAPDH activity restored by the addition of DTT (GAPDH [3]) | Products, GAPDH tryptic peptide V233-R246 (GAPDH [8]) | also measured |
| --- | --- | --- | --- | --- | --- | --- | --- |
| CC(=O)OC1(N=O)CCOCC1 [Compound 4, 4-Nitrosotetrahydro-2H-pyran-4-yl acetate] | 13 h | 0.00089 min⁻¹ | 0.011 min⁻¹ | 65 min | 22% | – | half-life at 30 mM ([1]; 1:1 MeOH:0.1 N NaOH): 0.2 h; k (min^−1) in 1:1 MeOH : 0.1 N NaOH ([1]; 1:1 MeOH:0.1 N NaOH): 0.057 min⁻¹ |
| CC(Cl)(Cl)C(=O)OC1(N=O)CCOCC1 [Compound 7, 4-Nitrosotetrahydro-2H-pyran-4-yl 2,2-dichloropropanoate] | 2 h | 0.0058 min⁻¹ | 0.0578 min⁻¹ | 12 min | 9% | – | t1/2 (min) in 1:1 MeOH : 0.1 N NaOH ([1]; 1:1 MeOH:0.1 N NaOH): decompose immediately and Fast; decomposition rate constant k with PLE [4]: 0.03 min⁻¹; Products, GAPDH tryptic peptide I144-K160 (GAPDH [5]): Internal disulfide; RSSR; Products, GAPDH tryptic peptide V233-R246 (GAPDH [5]): Sulfinamide; RSONH2; also recorded: Sulfinic acid; RSOOH |
| O=NC1(OC(=O)C(Cl)(Cl)Cl)CCOCC1 [Compound 6, 4-Nitrosotetrahydro-2H-pyran-4-yl 2,2,2-trichloroacetate] | 0.833 h | 0.014 min⁻¹ | 0.173 min⁻¹ | 4 min | 19% | – | t1/2 (min) in 1:1 MeOH : 0.1 N NaOH ([1]; 1:1 MeOH:0.1 N NaOH): decompose immediately and Fast; decomposition rate constant k with PLE [4]: 0.087 min⁻¹; Products, GAPDH tryptic peptide I144-K160 (GAPDH [5]): Internal disulfide; RSSR; Products, GAPDH tryptic peptide V233-R246 (GAPDH [5]): Sulfinamide; RSONH2; also recorded: Sulfinic acid; RSOOH; inhibition of platelet aggregation ([6]; 10 μM, compared with positive control (PRP + ADP)): no effect; inhibition of platelet aggregation ([6]; 100 μM, 20 min incubation rt): Complete inhibition; inhibition of platelet aggregation ([6]; 50 and 75 μM): intermediate activities; platelet activation inhibition ([7]; 1 μM): lower activity; inhibition of expression of the activated marker (CD62P) ([7]; 10 μM, PRP incubated with ADP (2 μM)): 83%; platelet activation inhibition ([7]; 100, 75, 50, and 10 μM): potent and similar effect |
| [Na+].[Na+].[O-][N+]([O-])=NO [AS, Angeli’s salt (Na2N2O3, AS)] | – | – | – | – | – | sulfinamide as a major product and sulfinic acid as a minor product; also recorded: Sulfinamide; RSONH2; also recorded: Sulfinic acid; RSOOH | Products, GAPDH tryptic peptide I144-K160 (GAPDH [8]; comparison): Internal disulfide; RSSR |
| O=NC1(OC(=O)C(F)(F)F)CCCCC1 [Compound 2, 1-nitrosocyclohexyl trifluoroacetate] | – | – | – | – | – | sulfinamide as a major product and sulfinic acid as a minor product | t1/2 of HNO release [9]: 121 milliseconds (ms) |
| CC(=O)OC1(N=O)CCCCC1 [Compound 1, 1-nitrosocyclohexyl acetate] | – | – | – | – | – | sulfinic acid as a major product | – |
| CC(C)(C)C(=O)OC1(N=O)CCOCC1 [Compound 5, 4-Nitrosotetrahydro-2H-pyran-4-yl pivalate] | 31.7 h | 0.00036 min⁻¹ | 0.007 min⁻¹ | 99 min | – | – | half-life at 30 mM ([1]; 1:1 MeOH:0.1 N NaOH): 31.2 h; k (min^−1) in 1:1 MeOH : 0.1 N NaOH ([1]; 1:1 MeOH:0.1 N NaOH): 0.00037 min⁻¹ |
